Calls of active or inactive are those of the source. The calls are words filed in the database; no cut-off is given here.
Experiments:
[1] = Total plasma concentration in NOD-SCID mouse at 7.5 mg/kg, ip measured after 90 mins by HPLC/MS/MS analysis; format: ADME, organism-based
Outline: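 A single 7.5 mg/kg i.p. dose given to eight-week-old NOD/SCID mice (n = 4). Blood collected at 90 min. Plasma treated with acetonitrile containing internal standard (1:2) to precipitate protein, centrifuged, and the supernatant analyzed by C18 gradient HPLC-MS/MS in ESI-negative MRM mode. Calibration in spiked blank plasma, linear over 1–1000 nM, LOQ 1 nM. Values are mean ± SEM.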

[2] = target: T1, Estrogen receptor (Homo sapiens) (UniProt P03372); assay: Displacement of [3H]estradiol from human full length recombinant ERalpha expressed in baculovirus-infected Sf9 cells at 50 uM incubated for 120 mins by radiometric scintillation counting analysis
T1 sequence (whole entry): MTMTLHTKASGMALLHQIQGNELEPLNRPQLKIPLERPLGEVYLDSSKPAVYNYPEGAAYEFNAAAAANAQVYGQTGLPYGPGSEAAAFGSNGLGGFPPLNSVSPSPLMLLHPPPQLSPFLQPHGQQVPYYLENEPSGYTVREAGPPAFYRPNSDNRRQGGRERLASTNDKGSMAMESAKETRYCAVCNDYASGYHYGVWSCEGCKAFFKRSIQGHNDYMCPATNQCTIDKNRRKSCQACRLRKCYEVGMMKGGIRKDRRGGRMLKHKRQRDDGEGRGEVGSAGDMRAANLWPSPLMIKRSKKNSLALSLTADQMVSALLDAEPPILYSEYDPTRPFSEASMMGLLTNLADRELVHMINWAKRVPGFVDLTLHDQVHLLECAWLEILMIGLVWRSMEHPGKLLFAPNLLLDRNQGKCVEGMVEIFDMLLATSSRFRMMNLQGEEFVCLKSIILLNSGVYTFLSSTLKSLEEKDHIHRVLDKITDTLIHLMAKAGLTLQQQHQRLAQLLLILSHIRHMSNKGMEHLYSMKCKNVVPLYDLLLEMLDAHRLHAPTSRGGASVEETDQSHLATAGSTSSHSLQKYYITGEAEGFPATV
Outline: (§1)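 Radioligand competition binding to human ERα or ERβ, run as an outsourced panel assay. Readout is % inhibition of specific [3H]estradiol binding at 5.0 and 50 µM compound. Run in duplicate, and the mean of the duplicates is reported.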

U-266 [3] = assay: Trapping activity at FGF in human U-266 cells assessed as inhibition of FGFR3 phosphorylation at 6 uM measured after 6 hrs by westernblot analysis; format: cell-based
Outline: (§2)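 Cells cultured in RPMI1640 with 10% FBS and 2.0 mM glutamine, then treated 6 h with 6 µM compound. Washed in cold PBS and lysed in NP-40 buffer (20 mM Tris-HCl pH 8, 1 mM orthovanadate, protease inhibitors). Bradford used to normalize protein. Blots probed for phospho-FGFR3 (Y724), with β-actin or α-tubulin as loading control; percent inhibition read by densitometry.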

KMS-11 [4] = assay: Trapping activity at FGF in human KMS-11 cells assessed as inhibition of FGFR3 phosphorylation at 6 uM measured after 6 hrs by western blot analysis; format: cell-based
Outline: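 KMS-11 cells treated for 6 h with compound at 6.0 µM, then lysed in NP-40 buffer containing orthovanadate and protease inhibitors. Phospho-FGFR3 detected by western blot with anti-phospho-Y724 antibody, using β-actin or α-tubulin as loading control. Result expressed as % inhibition of FGFR3 phosphorylation by densitometry.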

[5] = target: Estrogen receptor beta (Homo sapiens) (UniProt Q92731); assay: Displacement of [3H]estradiol from human full length recombinant ERbeta expressed in baculovirus-infected Sf9 cells at 5 uM incubated for 120 mins by radiometric scintillation counting analysis; outline: as §1
[6] = target: T1, Estrogen receptor (Homo sapiens); assay: Displacement of [3H]estradiol from human full length recombinant ERalpha expressed in baculovirus-infected Sf9 cells at 5 uM incubated for 120 mins by radiometric scintillation counting analysis; outline: as §1
OPM-2 [7] = assay: Trapping activity at FGF in human OPM-2 cells assessed as inhibition of FGFR3 phosphorylation at 6 uM measured after 6 hrs by westernblot analysis; format: cell-based; outline: as §2
KMS-11 [8] = assay: Antitumor activity against human KMS-11 cells xenografted in NOD-SCID mouse assessed as tumor growth inhibition at 7.5 mg/kg, ip administered every other day measured at day 17 post-tumor implantation by caliper analysis; format: functional, organism-based
Outline: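 Female NOD/SCID mice, six to eight weeks old, injected s.c. with 5 × 10^6 KMS-11 cells in PBS. Once tumors were palpable (10 days), mice were randomized and given 7.5 mg/kg i.p. every other day, with DMSO as vehicle control; n = 5 per group. Tumor volume from caliper measurements, V = (D × d²)/2. Tumors excised and weighed at day 17.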

U-266 [9] = assay: Antiproliferative activity against human U-266 cells assessed as reduction in cell viability incubated for 48 hrs by propidium iodide staining-based flow cytometric analysis; format: functional; conditions: U-266, 48 h
Outline: (§3)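 Myeloma cells kept at low passage in RPMI1640 with 10% heat-inactivated FBS and 2.0 mM glutamine, Mycoplasma-tested, authenticated. Exposed to increasing concentrations of test compound for 48 h. Viable cells counted as propidium iodide-negative by flow cytometry with absolute counts. IC50 = concentration halving proliferation; mean of at least 2 experiments in triplicate.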

[10] = Drug metabolism in NOD-SCID mouse plasma assessed as (1R)-4,4,4-trifluoro-1-((3S,10R,13S,17S)-3-hydroxy-10,13-dimethyl-2,3,4,7,8,9,10,11,12,13,14,15,16,17-tetradecahydro-1H-cyclopenta[a]phenanthren-17-yl)-3-(trifluoromethyl)butane-1,3-diol formation at 7.5 mg/kg, ip measured after 90 mins by HPLC-MS/MS analysis; format: ADME, organism-based; conditions: in vivo, 1.5 h
OPM-2 [11] = assay: Antiproliferative activity against human OPM-2 cells assessed as reduction in cell viability incubated for 48 hrs by propidium iodide staining-based flow cytometric analysis; format: functional; conditions: OPM-2, 48 h; outline: as §3
RPMI-8226 [12] = assay: Trapping activity at FGF in human RPMI-8226 cells assessed as inhibition of FGFR3 phosphorylation at 6 uM measured after 6 hrs by westernblot analysis; format: cell-based; outline: as §2
[13] = target: Fibroblast growth factor 2 (Homo sapiens, UniProt P09038); assay: Binding affinity to FGF2 (unknown origin) by sensor chip immobilization based surface plasmon resonance analysis
RPMI-8226 [14] = assay: Antiproliferative activity against human RPMI-8226 cells assessed as reduction in cell viability incubated for 48 hrs by propidium iodide staining-based flow cytometric analysis; format: functional; conditions: RPMI-8226, 48 h; outline: as §3
KMS-11 [15] = assay: Antiproliferative activity against human KMS-11 cells assessed as reduction in cell viability incubated for 48 hrs by propidium iodide staining-based flow cytometric analysis; format: functional; conditions: KMS-11, 48 h
Outline: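 KMS-11 cells (maintained in RPMI1640 with 10% heat-inactivated FBS and 2.0 mM glutamine) exposed to increasing concentrations of compound for 48 h. Viable PI-negative cells counted by flow cytometry using the analyzer's absolute counting function. IC50 is the concentration giving 50% inhibition of proliferation, taken as the mean of at least 2 experiments run in triplicate.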

[16] = target: Estrogen receptor beta (Homo sapiens) (UniProt Q92731); assay: Displacement of [3H]estradiol from human full length recombinant ERbeta expressed in baculovirus-infected Sf9 cells at 50 uM incubated for 120 mins by radiometric scintillation counting analysis; outline: as §1

Estrogen receptor beta (Homo sapiens), sequence (Q92731 whole entry): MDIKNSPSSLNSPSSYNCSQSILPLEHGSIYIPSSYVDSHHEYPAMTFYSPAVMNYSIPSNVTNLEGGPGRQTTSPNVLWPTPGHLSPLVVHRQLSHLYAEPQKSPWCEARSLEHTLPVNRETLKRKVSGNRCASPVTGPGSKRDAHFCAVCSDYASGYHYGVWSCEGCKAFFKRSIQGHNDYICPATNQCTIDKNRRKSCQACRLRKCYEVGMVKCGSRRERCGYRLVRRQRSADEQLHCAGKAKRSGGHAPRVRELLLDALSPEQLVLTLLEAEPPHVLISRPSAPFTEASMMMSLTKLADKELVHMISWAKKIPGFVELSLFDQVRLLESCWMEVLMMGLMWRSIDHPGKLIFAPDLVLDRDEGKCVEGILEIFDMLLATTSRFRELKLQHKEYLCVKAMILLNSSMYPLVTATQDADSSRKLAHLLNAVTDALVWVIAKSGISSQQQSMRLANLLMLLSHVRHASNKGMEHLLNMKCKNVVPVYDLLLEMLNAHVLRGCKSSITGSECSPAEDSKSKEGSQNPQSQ
Fibroblast growth factor 2, sequence (P09038 143-288 limits assumed): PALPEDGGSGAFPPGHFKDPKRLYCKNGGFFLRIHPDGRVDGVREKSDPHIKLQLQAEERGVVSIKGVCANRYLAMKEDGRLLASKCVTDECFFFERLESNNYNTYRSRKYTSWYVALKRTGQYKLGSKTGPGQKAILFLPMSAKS

concentration at 1.5 h [1]: 7.5 nM
inhibition [2]: 50%
inhibition [5]: 21.4%
inhibition [6]: 7.4%
Drug metabolism [10]: Metabolite_Detected
Kd [13]: 30 µM
IC50 (RPMI-8226 [14]): 7.3 µM
inhibition [16]: 71.3%
Structure (SMILES): C[C@]12CC[C@H]3[C@@H](CC=C4C[C@@H](OC(=O)CN)CC[C@@]43C)[C@@H]1CC[C@@H]2[C@H](O)CC(O)(C(F)(F)F)C(F)(F)F
Activity (U-266 [3]): Active
inhibition (KMS-11 [4]): 100%
Activity (OPM-2 [7]): Active
Activity (KMS-11 [8]): inactive
IC50 (U-266 [9]): 6.9 µM
IC50 (OPM-2 [11]): 7.3 µM
Activity (RPMI-8226 [12]): Active
IC50 (KMS-11 [15]): 2.3 µM

Reference: ChEMBL document CHEMBL4837219, “Chemical modification of NSC12 leads to a specific FGF-trap with antitumor activity in multiple myeloma” (Eur J Med Chem, 2021)
